Assay [1] concerns Blood. The experiment in a line: Inhibition of arachidonic acid-induced platelet aggregation in human blood after 3 mins by turbidimetric assay. In kind it is functional, tissue-based. The conditions noted are these: 0.05 h. A digest of the protocol: (§1)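 Washed human platelets were prepared from ACD-anticoagulated blood of healthy volunteers who had taken no drugs for two weeks. They were resuspended at 3 × 10⁸/ml in Tyrode's solution with Ca²⁺ 2 mM, glucose 11.1 mM and BSA 3.5 mg/ml. Platelets were preincubated with DMSO (0.5%) or compound at 37 °C for 3 min, stirring at 1200 rpm. Inducers were arachidonic acid, collagen, U46619 or thrombin (0.1 U/ml). Aggregation was read by light transmission. IC50 is mean ± SEM, n = 3.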

The subject of assay [2] is Blood. The experiment in a line: Inhibition of U46619-induced platelet aggregation in human blood after 3 mins by turbidimetric assay. In kind it is functional, tissue-based. The conditions noted are these: 0.05 h. A digest of the protocol: as §1
For assay [3], the system named is Platelet. Description: Inhibition of arachidonic acid-induced TxB2 formation in human platelet at 0.5 uM per 3 x 10^8 platelets by immunoassay. In kind it is functional. A digest of the protocol: (§2)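 Washed human platelets were suspended in Tyrode's solution with Ca²⁺, glucose and BSA and preincubated with DMSO or compound at 37 °C for 3 min. Arachidonic acid was then added. After 5 min the reaction was stopped with EDTA (2 mM) plus indomethacin. Samples were centrifuged for 3 min at 13,000 rpm. Supernatant TxB2 was measured by enzyme immunoassay and expressed per 3 × 10⁸ platelets. Values are mean ± SEM, n = 3.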

Assay [4] deals with Platelet. The experiment in a line: Inhibition of arachidonic acid-induced TxB2 formation in human platelet at 1 uM per 3 x 10^8 platelets by immunoassay. In kind it is functional. The procedure, abridged:
as §2

The subject of assay [5] is Blood. The experiment in a line: Inhibition of thrombin-induced platelet aggregation in human blood after 3 mins by turbidimetric assay. The conditions noted are these: 0.05 h.
Assay [6] relates to Blood. The experiment in a line: Inhibition of collagen-induced platelet aggregation in human blood after 3 mins by turbidimetric assay. The conditions noted are these: 0.05 h.
Assay [7] relates to Platelet. The experiment in a line: Inhibition of arachidonic acid-induced TxB2 formation in human platelet at 200 uM per 3 x 10^8 platelets by immunoassay. It counts as functional. The procedure, abridged:
as §2

Each structure is given as a SMILES string.

In ChEMBL document CHEMBL1150253, “Synthesis and anti-platelet evaluation of 2-benzoylaminobenzoate analogs” (Bioorg Med Chem, 2008) one finds IC50 and Activity data, which are given here for five compounds.

Turning to `CCCOC(=O)c1ccc(Cl)cc1NC(=O)c1ccccc1Cl`, the IC50 in assay [1] was 0.7 µM; in assay [2] it was over 100 µM; in assay [5], over 100 µM; in assay [6] it was 2.3 µM. In addition, the Activity is given as 62.56 ng in assay [3] and 32.52 ng in assay [4].

Regarding `CCCOC(=O)c1ccc(Cl)cc1NC(=O)c1c(F)cccc1F`, the IC50 was 0.5 µM in assay [1], over 100 µM in assay [2] and 48.8 µM in assay [5]. Moreover, the Activity in assay [3] is listed as 45.47 ng; in assay [4], 7.74 ng.

For `COC(=O)c1ccc(Cl)cc1NC(=O)c1c(F)cccc1F`, the IC50 in assay [1] was 0.7 µM; in assay [2], over 100 µM; in assay [5], over 100 µM. Also, the Activity was found to be 61.18 ng in assay [3] and 29.48 ng in assay [4].

For the compound `CC(=O)Oc1ccccc1C(=O)O` [ASPIRIN], the IC50 in assay [1] was 150 µM; in assay [2], over 100 µM; in assay [5], over 100 µM; in assay [6], 153 µM. The same compound registered an Activity in assay [7] of 26.68 ng.

Take `COc1ccc2c(c1)c(CC(=O)O)c(C)n2C(=O)c1ccc(Cl)cc1` [INDOMETHACIN]: the 50% inhibitory concentration (IC50) in assay [1] was 0.12 µM; in assay [2], over 100 µM; in assay [5], over 100 µM; in assay [6], 0.4 µM. In assay [3], this compound registered an Activity of 3.09 ng.

What is called IC50 is the concentration needed to halve the response being measured. Low readings indicate greater potency, high ones weaker potency.
